# SENP6 block: blocks the human protease SENP6; Q9GZR1; inhibition, % at 10 µM; Recombinant SENP6 catalytic domain, aminoluciferin luminescence; actives 1.8% (n = 330,000); AID 2599;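 active = inhibition above about 50% at the single tested dose, limit read from the data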;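 also: plate controls were DMSO wells with enzyme for no effect and DMSO wells lacking enzyme for full effect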
# Target sequence (Q9GZR1 628-1112 limits assumed): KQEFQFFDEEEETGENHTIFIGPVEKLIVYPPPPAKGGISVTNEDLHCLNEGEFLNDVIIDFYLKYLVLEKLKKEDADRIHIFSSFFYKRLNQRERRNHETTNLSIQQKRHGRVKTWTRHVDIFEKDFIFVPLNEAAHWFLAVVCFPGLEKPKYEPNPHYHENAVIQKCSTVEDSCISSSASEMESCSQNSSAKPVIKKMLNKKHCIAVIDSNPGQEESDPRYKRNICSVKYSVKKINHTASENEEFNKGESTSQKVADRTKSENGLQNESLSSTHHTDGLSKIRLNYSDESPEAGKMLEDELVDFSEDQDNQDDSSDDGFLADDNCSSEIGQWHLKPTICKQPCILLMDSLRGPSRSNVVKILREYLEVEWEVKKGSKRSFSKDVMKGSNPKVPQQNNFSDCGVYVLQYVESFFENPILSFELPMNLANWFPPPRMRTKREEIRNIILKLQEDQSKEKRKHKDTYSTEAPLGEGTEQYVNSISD
# UBC13 inh: inhibitors of human UBC13 polyubiquitin chain formation; P61088; inhibition, % at 20 µM; AID 485273; actives 0.47% (n = 330,000); TR-FRET; in the data active = inhibition above about 45%, passing the limit was not always enough; inconclusive = no clear call, values can overlap the other calls
# SENP8 block-1: SENP8 (human) protease inhibition; Q96LD8; recombinant SENP8, Nedd8 substrate fluorescence; inhibition, % at 20 µM; actives 0.64% (n = 360,000); in the data active = inhibition mostly above about 40%, no sharp cut-off; inactive = mostly below about 27%
# SENP7 block: blocks the human protease SENP7 | Q9BQF6 | recombinant SENP7, Z-RLRGG-aminoluciferin luminescence, 40 min | inhibition, % at 5 µM | actives 1.5% (n = 330,000) | AID 434973;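 active = inhibition above about 50% at the single test dose, limit read from the data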;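 also: plate controls were DMSO with enzyme for no effect and no enzyme buffer wells for full effect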
# SENP8 block-2: SENP8 protease inhibition | Q96LD8 | purified SENP8, Z-RLRGG-aminoluciferin cleavage, luminescence | inhibition, % at 10 µM | actives 1.2% (n = 330,000) | AID 2540; in the data active = inhibition above about 50%
# Apaf1 inhib: inhibitors of human Apaf-1 apoptosome. O14727. reconstituted apoptosome caspase-3 activity, DEVD-Rh110 fluorescence. inhibition, % at 20 µM. actives 0.71% (n = 330,000); active = inhibition of at least 40% at 20 µM;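 also: plate controls were DMSO wells for no effect and DEVD-CHO caspase inhibitor wells for full effect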
#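 detection = Rh110 fluorescence intensity | test system = biochemical Apaf-1 apoptosome reconstitution | also added = cytochrome c and DEVD-Rh110 substrate | schedule = 30 min plus 50 min, RT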
# Active calls of the source: *; ? = inconclusive; . = no result given. In the library only some 3% were active in any assay of this set; here they are far more common.
SMILES,SENP6 block,UBC13 inh,SENP8 block-1,SENP7 block,SENP8 block-2,Apaf1 inhib
O=C(Nc1ccc(F)cc1)C(CCc1ccccc1)N1CCN(Cc2c(F)cccc2Cl)CC1 (centres undefined),.,.,18,.,.,.
CCOc1ccccc1Nc1nc(-c2sc(NC(=O)c3ccccc3)nc2C)cs1,72*,69*,.,64*,59*,5
CC(C)NC(=O)/C(C#N)=C/c1ccc(N(C)C)o1,-7,-261,40*,-8,0,-8
Cc1nc(C(F)(F)F)ccc1C(=O)Nc1ccc2ccccc2n1,.,.,19,.,.,.
COC(=O)c1c(NC(=O)COc2ccc(Cl)cc2)sc2c1CC(C)(C)NC2(C)C,-5,43,-12,0,-2,61*
CCOc1ccc(N=Nc2c(=O)[nH]n3c(C)cc(C)nc23)cc1,-3,-298,53*,-14,-7,10
Cc1nn(CC(=O)NC(C)C)c(C)c1[N+](=O)[O-],-6,3,2,3,-1,-7
O=C(O)CCC1c2cc3c4cc2OC2Oc5cc6c(cc51)C(CCC(=O)O)c1cc5c7cc1OC(O6)c1cc6cc(c1)Oc1cc(cc(C(=O)O)c1)Oc1cc8cc(c1)C(Oc1cc(c(cc1C5CCC(=O)O)C3CCC(=O)O)OC(O4)c1cc(cc(c1)Oc1cc(cc(C(=O)O)c1)O8)Oc1cc(cc(C(=O)O)c1)Oc1cc(cc2c1)Oc1cc(cc(C(=O)O)c1)O6)O7 (centres undefined),-366,122*,.,-7,9,99*
NC(=O)c1ccsc1NC(=O)c1cc(=O)c2ccccc2o1,41,1,6,65*,26,-8
CCc1ccccc1NC(=O)CCC(=O)N1CCSc2ccccc21,-15,4,16,-14,-13,0
CN(C)CCSc1nc(N)c2c3c(sc2n1)CN(C)CC3,-15,75*,-392,4,-2,-9
Cc1ccc(NC(=O)COc2ccccc2)c(NC(=O)c2ccco2)c1,-10,4,-1,-10,0,6
Nc1cc2nc3ccccc3oc-2cc1=O,37,-92,44*,13,18,48*
CC1CCCC(C)N1/N=C/c1ccc(O)c(O)c1 (centres undefined),1,8,51*,8,12,2
O=C(O)/C=C/c1ccccc1[N+](=O)[O-],-26,-4,12,-6,-7,-17
O=C(O/N=C/c1ccc2c(c1)OCO2)c1ccccc1Cl,86*,1,.,80*,84*,13
O=C(NCC(=O)N1CC(O)CC1C(=O)N1CCCC1C(=O)OCc1ccccc1)OCc1ccccc1 (centres undefined),-10,-4,4,-5,-8,13
CCc1ccc2c(c1)C(=O)c1ccccc1C2=O,78*,36,20,83*,79*,11
Cc1cc(N2CCN(c3ccc(C(F)(F)F)cc3[N+](=O)[O-])CC2)c2ccccc2n1,4,5,40,-11,-10,27
Cc1cc2nn(-c3ccc(F)cc3)nc2cc1N,76*,-7,-335,6,70*,31
COc1ccc(C2=Nn3c(nnc3-c3cc(C)[nH]n3)SC2)cc1,-20,0,17,-1,-5,-6
O=C(O)c1ccc(-c2ccc(-c3ccccc3)cc2)s1,99*,-4,-299,101*,97*,15
COc1ccc(C)cc1NC(=O)CN1C(=O)C2CC=CCC2C1=O (centres undefined),0,1,8,-8,5,-315
Oc1c(CN2CCOCC2)cc(CN2CCOCC2)c(O)c1O,.,.,52*,.,.,.
Cc1nccc(-c2cccc(N/N=C(\C#N)C(=O)c3ccccc3)c2)n1,5,5,38*,-1,3,-14
SMILES,SENP6 block,UBC13 inh,SENP8 block-1,SENP7 block,SENP8 block-2,Apaf1 inhib
CN1C(=O)C(N=Nc2ccccc2C(=O)O)N(C)C1=S (centres undefined),89*,-184,13,22,86*,4
N#C/C(=C\c1ccc(O)c(O)c1)C(=O)c1ccc(O)c(O)c1,83*,-203,11,45,81*,4
COc1ccc(N(CC(=O)NC2CCCCC2)C(=O)CNC(=O)c2cccs2)cc1OC,-16,5,2,10,4,-6
CCN1C(=O)/C(=C/C=C2\C=CN(CC)c3ccccc32)SC1=S,.,.,64*,.,.,.
CCOC(=O)C1CCCN(C(=O)CCn2nnnc2CN2CCOCC2)C1 (centres undefined),-12,-10,14,-11,-8,5
O=C(N=Nc1c(O)[nH]c2ccccc12)c1ccc2c(c1)OCO2,66*,-20,26,91*,46,-8
CCCCCCCCCCCC(=O)c1c(O)cccc1O,-5,-14,21,10,-9,0
COc1cc(CNCCc2ccc(S(N)(=O)=O)cc2)ccc1OCc1ccc(Cl)cc1,6,37,21,4,-10,-19
Cc1c(N=Cc2cc3c(cc2[N+](=O)[O-])OCO3)cccc1[N+](=O)[O-],0,-28,0,16,3,44*
O=C(c1ccc(COc2ccc(F)cc2)o1)n1cccn1,37,9,8,2,3,3
CCC1(c2ccc(F)cc2)NC(=O)N(CC(=O)Nc2ccc(N3CCCCC3)cc2)C1=O (centres undefined),-19,1,20,6,-7,18
O=C1c2ccccc2-c2c1nc1c([n+]2[O-])CCCC1,-1,-34,42*,9,-2,42*
O=C(c1ccc(Br)o1)N1CCc2ccccc21,94*,8,.,95*,93*,-1
Cc1nn(-c2ccc(Cl)cc2Cl)c(=O)c2ccccc12,-10,5,12,-4,2,3
CC(=O)NC(c1cccs1)c1cc([N+](=O)[O-])c2cccnc2c1O (centres undefined),.,.,45*,.,.,.
Cc1ccc(Cl)cc1Nc1nc(-c2sc(NC(=O)c3ccccc3)nc2C)cs1,51*,-48,.,0,27,9
O=C1c2ccccc2C(=O)C1(O)O,57*,-52,.,44,62*,68*
C#CCOCCOCCOCCNc1nc(N2CCN(C(=O)[C@H](Cc3cc4ccccc4[nH]3)n3cc([C@@H](N)C(C)CC)nn3)CC2)nc(N2CCN(C(=O)[C@H](CCCCN)n3cc([C@@H](N)CO)nn3)CC2)n1 (some centres undefined),-23,110*,.,11,-10,10
